pIC50: −log10 of the molar value.
Columns and labels:
[1] = target: T1, Prostaglandin G/H synthase 1 (Mus musculus, UniProt P22437); test: Inhibition of COX1 in mouse J774 cells using arachidonic acid as substrate assessed as inhibition of PGE2 production incubated for 15 mins prior to substrate addition measured after 30 mins by radioimmunoassay; type: cell-based
T1 sequence (P22437 whole entry): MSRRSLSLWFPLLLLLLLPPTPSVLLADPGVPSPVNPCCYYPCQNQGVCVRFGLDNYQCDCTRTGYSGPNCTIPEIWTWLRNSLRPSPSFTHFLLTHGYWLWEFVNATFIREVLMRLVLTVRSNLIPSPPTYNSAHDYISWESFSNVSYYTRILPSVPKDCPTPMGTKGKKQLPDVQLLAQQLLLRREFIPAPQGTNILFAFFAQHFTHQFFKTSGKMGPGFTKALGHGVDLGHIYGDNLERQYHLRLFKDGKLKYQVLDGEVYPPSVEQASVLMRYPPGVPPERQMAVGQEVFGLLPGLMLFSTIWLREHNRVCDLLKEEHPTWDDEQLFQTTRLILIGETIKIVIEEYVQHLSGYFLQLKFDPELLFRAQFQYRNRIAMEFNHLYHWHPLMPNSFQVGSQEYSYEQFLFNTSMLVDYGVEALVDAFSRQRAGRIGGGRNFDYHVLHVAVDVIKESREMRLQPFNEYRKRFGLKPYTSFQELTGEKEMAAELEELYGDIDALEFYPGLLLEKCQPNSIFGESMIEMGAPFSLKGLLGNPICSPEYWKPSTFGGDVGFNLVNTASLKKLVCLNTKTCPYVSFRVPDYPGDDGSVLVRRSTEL
Summary of the method: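 J774 cells allowed to adhere 2 h at 37 °C, 5% CO2; medium swapped for FBS-free medium just before use. Pre-treatment with compounds (0.01–10 µM) for 15 min, then 30 min at 37 °C with 15 µM arachidonic acid to activate constitutive COX-1. Supernatant PGE2 by RIA; triplicate wells, mean of three experiments as % inhibition vs control; IC50 from sigmoidal variable-slope fit.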

Mus musculus [2] = test: Analgesic activity in Swiss albino mouse inflammatory pain model assessed as inhibition of acetic acid-induced writhing at 20 mg/kg, po administered 30 mins prior to acetic acid challenge relative to vehicle-treated control; type: functional
Summary of the method: (§1)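 Male Swiss albino mice (23–25 g), standard diet, water ad libitum, 23 ± 1 °C, 12 h light/dark cycle, randomised into groups. Compound or vehicle (suspended in 1% carboxymethylcellulose) given orally 30 min before ip 0.6% acetic acid. Writhes counted starting 5 min after injection. Reported as writhe count and % reduction versus vehicle-treated mice. Mean of 10 mice per group.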

Mus musculus [3] = test: Analgesic activity in Swiss albino mouse inflammatory pain model assessed as inhibition of acetic acid-induced writhing at 10 mg/kg, po administered 30 mins prior to acetic acid challenge relative to vehicle-treated control; type: functional; summary of the method: as §1
[4] = target: T2, Prostaglandin G/H synthase 2 (Mus musculus, UniProt Q05769); test: Inhibition of COX2 in mouse J774 cells assessed as inhibition of LPS-induced PGE2 production by radioimmunoassay; type: cell-based
T2 sequence (Q05769 whole entry): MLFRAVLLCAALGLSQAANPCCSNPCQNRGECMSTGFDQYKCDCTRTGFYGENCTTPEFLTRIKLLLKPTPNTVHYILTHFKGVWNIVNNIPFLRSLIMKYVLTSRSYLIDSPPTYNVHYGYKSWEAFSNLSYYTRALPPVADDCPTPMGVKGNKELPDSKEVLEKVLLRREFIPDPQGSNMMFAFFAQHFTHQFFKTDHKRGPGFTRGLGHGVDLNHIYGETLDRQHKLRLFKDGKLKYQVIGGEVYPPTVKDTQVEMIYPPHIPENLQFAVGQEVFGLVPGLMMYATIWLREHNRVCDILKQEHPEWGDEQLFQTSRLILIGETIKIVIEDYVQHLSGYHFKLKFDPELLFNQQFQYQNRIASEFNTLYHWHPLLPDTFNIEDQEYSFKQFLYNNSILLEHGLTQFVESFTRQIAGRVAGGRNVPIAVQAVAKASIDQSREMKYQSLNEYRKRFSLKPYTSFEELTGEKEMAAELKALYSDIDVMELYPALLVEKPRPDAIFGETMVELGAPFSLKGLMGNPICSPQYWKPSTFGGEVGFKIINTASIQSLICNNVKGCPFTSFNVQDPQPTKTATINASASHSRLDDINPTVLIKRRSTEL

Mus musculus [5] = test: Analgesic activity in Swiss albino mouse inflammatory pain model assessed as inhibition of acetic acid-induced writhing at 40 mg/kg, po administered 30 mins prior to acetic acid challenge relative to vehicle-treated control; type: functional; summary of the method: as §1
J774 = test: Selectivity index, ratio of IC50 for COX1 in mouse J774 cells to IC50 for COX2 in mouse J774 cells; type: cell-based
Mus musculus [6] = test: Analgesic activity in Swiss albino mouse inflammatory pain model assessed as inhibition of acetic acid-induced writhing at 5 mg/kg, po administered 30 mins prior to acetic acid challenge relative to vehicle-treated control; type: functional; summary of the method: as §1
[7] = target: Prostaglandin G/H synthase 1 (Homo sapiens, UniProt P23219); type: tissue-based, Blood
[8] = target: T3, Prostaglandin G/H synthase 2 (Homo sapiens, UniProt P35354); set-up: species or system Blood
T3 sequence (P35354 whole entry): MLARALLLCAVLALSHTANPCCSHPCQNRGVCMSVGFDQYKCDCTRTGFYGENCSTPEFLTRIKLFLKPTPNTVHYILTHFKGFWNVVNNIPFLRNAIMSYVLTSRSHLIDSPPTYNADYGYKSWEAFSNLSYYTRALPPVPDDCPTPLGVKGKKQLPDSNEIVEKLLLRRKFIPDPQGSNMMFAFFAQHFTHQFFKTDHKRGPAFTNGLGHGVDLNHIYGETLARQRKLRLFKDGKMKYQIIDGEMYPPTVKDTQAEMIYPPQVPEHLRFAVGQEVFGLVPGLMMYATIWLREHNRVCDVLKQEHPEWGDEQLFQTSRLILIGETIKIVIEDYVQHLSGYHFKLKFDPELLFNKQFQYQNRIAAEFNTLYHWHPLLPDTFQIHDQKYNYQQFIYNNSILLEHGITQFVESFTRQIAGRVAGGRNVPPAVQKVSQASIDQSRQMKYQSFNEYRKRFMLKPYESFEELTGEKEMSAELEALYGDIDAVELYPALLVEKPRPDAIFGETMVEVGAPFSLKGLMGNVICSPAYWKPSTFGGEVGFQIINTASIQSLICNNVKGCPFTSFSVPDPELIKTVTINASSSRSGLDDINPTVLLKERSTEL

Homo sapiens = species: Homo sapiens; test: Selectivity ratio of IC50 for platelet COX1 in human whole blood to IC50 for monocyte COX2 in human whole blood; type: tissue-based
Mus musculus [9] = test: Analgesic activity in Swiss albino mouse inflammatory pain model assessed as inhibition of acetic acid-induced writhing at 1 mg/kg, po administered 30 mins prior to acetic acid challenge relative to vehicle-treated control; type: functional; summary of the method: as §1
[10] = target: T4, Prostaglandin G/H synthase 2 (Mus musculus) (UniProt Q05769); test: Ratio of celecoxib IC50 to compound IC50 for COX2 in mouse J774 cells; type: cell-based
T4 sequence (whole entry): T2 sequence (Q05769 whole entry)
Summary of the method: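 The COX-2 IC50 was measured in J774 cells stimulated 24 h with E. coli LPS (10 µg/mL) with or without compound (0.01–10 µM). Supernatant PGE2 by RIA; triplicate wells, mean of three experiments; IC50 from a sigmoidal variable-slope fit. Celecoxib served as the reference for the index.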

Prostaglandin G/H synthase 1 (Homo sapiens, UniProt P23219), sequence (P23219 whole entry): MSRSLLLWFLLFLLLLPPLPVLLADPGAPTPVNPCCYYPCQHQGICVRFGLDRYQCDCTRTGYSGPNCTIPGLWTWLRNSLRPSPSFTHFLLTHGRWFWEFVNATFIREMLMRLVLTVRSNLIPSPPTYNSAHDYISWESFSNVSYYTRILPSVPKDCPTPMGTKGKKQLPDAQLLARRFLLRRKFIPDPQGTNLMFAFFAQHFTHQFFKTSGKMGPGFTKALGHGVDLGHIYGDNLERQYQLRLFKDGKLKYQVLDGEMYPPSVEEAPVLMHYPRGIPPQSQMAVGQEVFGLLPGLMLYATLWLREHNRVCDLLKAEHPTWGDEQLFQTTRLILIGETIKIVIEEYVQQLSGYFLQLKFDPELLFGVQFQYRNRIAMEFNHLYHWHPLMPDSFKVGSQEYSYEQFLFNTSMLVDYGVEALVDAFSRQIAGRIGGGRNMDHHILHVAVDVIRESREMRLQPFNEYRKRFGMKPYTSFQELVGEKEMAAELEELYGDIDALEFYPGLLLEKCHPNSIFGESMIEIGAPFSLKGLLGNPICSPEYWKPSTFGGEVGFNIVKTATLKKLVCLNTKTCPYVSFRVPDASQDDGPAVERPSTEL

SMILES	pIC50 [1]	inhibition in vivo at 20 mg/kg (Mus musculus [2]) [%]	inhibition in vivo at 10 mg/kg (Mus musculus [3]) [%]	pIC50 [4]	inhibition in vivo at 40 mg/kg (Mus musculus [5]) [%]	Ratio IC50 (J774)	inhibition in vivo at 5 mg/kg (Mus musculus [6]) [%]	pIC50 [7]	pIC50 [8]	Ratio IC50 (Homo sapiens)	inhibition in vivo at 1 mg/kg (Mus musculus [9]) [%]	Ratio IC50 [10]
Cc1c(C#N)cc(-c2ccc(S(C)(=O)=O)cc2)n1-c1ccccc1	< 5.00	42	28	6.44	59	> 27.8						
Cc1c(C#N)cc(-c2ccc(S(C)(=O)=O)cc2)n1-c1ccc(F)cc1	< 5.00	33	36		45		5					
Cc1c(C=O)cc(-c2ccc(S(C)(=O)=O)cc2)n1-c1ccc(F)c(F)c1	< 5.00	52	53	7.15	60	> 143	50	4.15	4.83	4.8	36	
Cc1c(C=O)cc(-c2ccc(S(C)(=O)=O)cc2)n1-c1ccccc1	< 5.00	32	23	7.47	30	> 294						
Cc1ccc(-c2cc(C(F)(F)F)nn2-c2ccc(S(N)(=O)=O)cc2)cc1 [CELECOXIB]		58	57		69		50				42	
Cc1c(C=O)cc(-c2ccc(S(C)(=O)=O)cc2)n1-c1cccc(F)c1	< 5.00	44	39	8.02		> 1050						8
Cc1c(C#N)cc(-c2ccc(S(C)(=O)=O)cc2)n1-c1cccc(F)c1	< 5.00	33	28	7.89	38	> 769	21	4.30	5.89	38.8		
Cc1c(C=O)cc(-c2ccc(S(C)(=O)=O)cc2)n1-c1ccc(F)cc1	< 5.00	30			31		5					
Cc1c(C#N)cc(-c2ccc(S(C)(=O)=O)cc2)n1-c1ccc(F)c(F)c1	< 5.00	38	19	8.66	57	> 454	8					36
Cc1c(/C=N\O)cc(-c2ccc(S(C)(=O)=O)cc2)n1-c1ccccc1	< 5.00	53	27	6.72	57	> 52.6	13					
Cc1c(/C=N\O)cc(-c2ccc(S(C)(=O)=O)cc2)n1-c1cccc(F)c1	< 5.00	42	32	6.36	45	> 22.7						
Cc1c(/C=N\O)cc(-c2ccc(S(C)(=O)=O)cc2)n1-c1ccc(F)cc1	< 5.00	41	36	6.44	47	> 27.8	2					
Cc1c(/C=N\O)cc(-c2ccc(S(C)(=O)=O)cc2)n1-c1ccc(F)c(F)c1	< 5.00	27	19	6.80		> 62.5	10	3.79	4.76	9.3		
